Measured values from ChEMBL document CHEMBL3872252, “New bithiazolyl hydrazones: Novel synthesis, characterization and antitubercular evaluation” (Bioorg Med Chem Lett, 2017).
Converted amounts (≈) assume the structure as drawn.

What was measured:
[1] = Antitubercular activity against Mycobacterium tuberculosis H37Ra ATCC 25177 dormant stage infected in human THP1 cells measured on day 12 by nitrate reductase assay; format: functional, THP-1; conditions: ATCC 25177, 288 h
[2] = Antitubercular activity against Mycobacterium tuberculosis H37Ra ATCC 25177 active stage infected in human THP1 cells measured on day 8 by nitrate reductase assay; format: functional, THP-1; conditions: ATCC 25177, 192 h
[3] = Antitubercular activity against Mycobacterium tuberculosis H37Ra ATCC 25177 active stage measured on day 8 by XTT reduction menadione based two-fold dilution assay; format: functional; conditions: ATCC 25177, 192 h
In short: (§1)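 M. tuberculosis H37Ra ATCC 25177 was exposed to 0.7–100 μg/mL in two-fold steps (0.7, 1.5, 3.1 … 100). Active stage was read after 8 days and dormant stage after 12 days of incubation. Inhibition was read by XTT reduction menadione assay (XRMA), absorbance 470 nm. MIC90 is the concentration giving ≥90% inhibition (µg/mL).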

[4] = Antitubercular activity against Mycobacterium tuberculosis H37Ra ATCC 25177 dormant stage measured on day 12 by XTT reduction menadione based two-fold dilution assay; format: functional; conditions: ATCC 25177, 288 h; in short: as §1
[5] = Antitubercular activity against Mycobacterium bovis BCG ATCC 35743 active stage measured on day 8 by nitrate reductase based two-fold dilution assay; format: functional, Mycobacterium bovis BCG str. ATCC 35743; conditions: Mycobacterium tuberculosis variant bovis BCG, ATCC 35743, 192 h
[6] = Antitubercular activity against Mycobacterium bovis BCG ATCC 35743 dormant stage measured on day 12 by nitrate reductase based two-fold dilution assay; format: functional, Mycobacterium bovis BCG str. ATCC 35743; conditions: Mycobacterium tuberculosis variant bovis BCG, ATCC 35743, 288 h
[7] = Cytotoxicity against human THP1 cells by MTT assay; format: toxicity, cell-based, THP-1; conditions: for GI90: thp-1
[8] = Cytotoxicity against human MCF7 cells by MTT assay; format: toxicity, cell-based; conditions: for GI90: mcf7
[9] = Cytotoxicity against human HCT116 cells by MTT assay; format: toxicity, cell-based, HCT-116; conditions: for GI90: hct-116
[10] = Selectivity index, ratio of GI50 for human MCF7 cells to MIC90 for Mycobacterium tuberculosis H37Ra ATCC 25177 active stage; format: toxicity, cell-based; conditions: read-out: Selectivity Index
In short: (§2)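 Cytotoxicity was measured on human MCF-7, HCT116 and THP-1 cells by MTT assay, with paclitaxel as reference. GI50 is the concentration inhibiting 50% of cell growth. The selectivity index is GI50 for the given cell line divided by MIC90 for the given mycobacterial strain and stage.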

[11] = Selectivity index, ratio of GI50 for human MCF7 cells to MIC90 for Mycobacterium tuberculosis H37Ra ATCC 25177 dormant stage; format: toxicity, cell-based; conditions: read-out: Selectivity Index
In short: (§3)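 Cytotoxicity was measured on human MCF-7, HCT116 and THP-1 cells by MTT assay, with paclitaxel as reference. The selectivity index is GI50 for the given cell line divided by MIC90 for the given mycobacterial strain and stage.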

[12] = Selectivity index, ratio of GI50 for human MCF7 cells to MIC90 for Mycobacterium bovis BCG ATCC 35743 active stage; format: toxicity, cell-based; conditions: read-out: Selectivity Index; in short: as §2
[13] = Selectivity index, ratio of GI50 for human MCF7 cells to MIC90 for Mycobacterium bovis BCG ATCC 35743 dormant stage; format: toxicity, cell-based; conditions: read-out: Selectivity Index; in short: as §3
[14] = Selectivity index, ratio of GI50 for human HCT116 cells to MIC90 for Mycobacterium tuberculosis H37Ra ATCC 25177 active stage; format: toxicity, cell-based, HCT-116; conditions: read-out: Selectivity Index; in short: as §2
[15] = Selectivity index, ratio of GI50 for human HCT116 cells to MIC90 for Mycobacterium tuberculosis H37Ra ATCC 25177 dormant stage; format: toxicity, cell-based, HCT-116; conditions: read-out: Selectivity Index; in short: as §3
[16] = Selectivity index, ratio of GI50 for human HCT116 cells to MIC90 for Mycobacterium bovis BCG ATCC 35743 active stage; format: toxicity, cell-based, HCT-116; conditions: read-out: Selectivity Index; in short: as §2
[17] = Selectivity index, ratio of GI50 for human HCT116 cells to MIC90 for Mycobacterium bovis BCG ATCC 35743 dormant stage; format: toxicity, cell-based, HCT-116; conditions: read-out: Selectivity Index; in short: as §3
[18] = Selectivity index, ratio of GI50 for human THP1 cells to MIC90 for Mycobacterium tuberculosis H37Ra ATCC 25177 active stage; format: toxicity, cell-based, THP-1; conditions: read-out: Selectivity Index; in short: as §2
[19] = Selectivity index, ratio of GI50 for human THP1 cells to MIC90 for Mycobacterium tuberculosis H37Ra ATCC 25177 dormant stage; format: toxicity, cell-based, THP-1; conditions: read-out: Selectivity Index; in short: as §3
[20] = Selectivity index, ratio of GI50 for human THP1 cells to MIC90 for Mycobacterium bovis BCG ATCC 35743 active stage; format: toxicity, cell-based, THP-1; conditions: read-out: Selectivity Index; in short: as §2
[21] = Selectivity index, ratio of GI50 for human THP1 cells to MIC90 for Mycobacterium bovis BCG ATCC 35743 dormant stage; format: toxicity, cell-based, THP-1; conditions: read-out: Selectivity Index; in short: as §3
[22] = test system: Escherichia coli; experiment: Growth inhibition of Escherichia coli at 30 ug/ml; format: functional; conditions: read-out: GI
[23] = test system: Escherichia coli; experiment: Growth inhibition of Escherichia coli at 10 ug/ml; format: functional; conditions: read-out: GI
[24] = test system: Escherichia coli; experiment: Growth inhibition of Escherichia coli at 3 ug/ml; format: functional; conditions: read-out: GI
In short: (§4)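 Screened against Gram-negative E. coli and P. aeruginosa and Gram-positive S. aureus and B. subtilis. Compound was tested at 3 µg/ml, and the read-out is percent growth inhibition.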

[25] = test system: Pseudomonas aeruginosa; experiment: Growth inhibition of Pseudomonas aeruginosa at 30 ug/ml; format: functional; conditions: read-out: GI
[26] = test system: Pseudomonas aeruginosa; experiment: Growth inhibition of Pseudomonas aeruginosa at 10 ug/ml; format: functional; conditions: read-out: GI
[27] = test system: Pseudomonas aeruginosa; experiment: Growth inhibition of Pseudomonas aeruginosa at 3 ug/ml; format: functional; conditions: read-out: GI; in short: as §4
[28] = test system: Staphylococcus aureus; experiment: Growth inhibition of Staphylococcus aureus at 30 ug/ml; format: functional; conditions: read-out: GI
[29] = test system: Staphylococcus aureus; experiment: Growth inhibition of Staphylococcus aureus at 10 ug/ml; format: functional; conditions: read-out: GI
[30] = test system: Staphylococcus aureus; experiment: Growth inhibition of Staphylococcus aureus at 3 ug/ml; format: functional; conditions: read-out: GI; in short: as §4
[31] = test system: Bacillus subtilis; experiment: Growth inhibition of Bacillus subtilis at 30 ug/ml; format: functional; conditions: read-out: GI
[32] = test system: Bacillus subtilis; experiment: Growth inhibition of Bacillus subtilis at 10 ug/ml; format: functional; conditions: read-out: GI
[33] = test system: Bacillus subtilis; experiment: Growth inhibition of Bacillus subtilis at 3 ug/ml; format: functional; conditions: read-out: GI; in short: as §4

## C/C(=N\Nc1nc(-c2ccccc2)cs1)c1sc(C)nc1C
[1]
  MIC90: 23.4 µg/mL (≈ 71.3 µM)
[2]
  MIC90: 32.5 µg/mL (≈ 99.1 µM)
[3]
  IC50: 0.82 µg/mL (≈ 2.5 µM)
  MIC90: 25.3 µg/mL (≈ 77.1 µM)
[4]
  IC50: 2 µg/mL (≈ 6.09 µM)
  MIC90: 16.5 µg/mL (≈ 50.1 µM)
[5]
  IC50: 11.6 µg/mL (≈ 35.4 µM)
  MIC90: 40.4 µg/mL (≈ 123 µM)
[6]
  IC50: 3.81 µg/mL (≈ 11.6 µM)
  MIC90: 17.2 µg/mL (≈ 52.4 µM)
[7]; THP1 cells
  GI50: > 100 µg/mL
[7]
  GI90: > 100 µg/mL
[8]; MCF7 cells
  GI50: > 100 µg/mL
[8]
  GI90: > 100 µg/mL
[9]; HCT116 cells
  GI50: > 100 µg/mL
[9]
  GI90: > 100 µg/mL
[10]
  selectivity ratio: 4
[11]
  selectivity ratio: 6
[12]
  selectivity ratio: 2
[13]
  selectivity ratio: 26
[14]
  selectivity ratio: 4
[15]
  selectivity ratio: 6
[16]
  selectivity ratio: 2
[17]
  selectivity ratio: 26
[18]
  selectivity ratio: 4
[19]
  selectivity ratio: 6
[20]
  selectivity ratio: 2
[21]
  selectivity ratio: 26
[22]
  inhibition of growth at 30 µg/mL: 82.3%
[23]
  inhibition of growth at 10 µg/mL: 83.7%
[24]
  inhibition of growth at 3 µg/mL: 81.8%
[25]
  inhibition of growth at 30 µg/mL: 82.4%
[26]
  inhibition of growth at 10 µg/mL: 84%
[27]
  inhibition of growth at 3 µg/mL: 81.8%
[28]
  inhibition of growth at 30 µg/mL: 81.3%
[29]
  inhibition of growth at 10 µg/mL: 82.8%
[30]
  inhibition of growth at 3 µg/mL: 80.7%
[31]
  inhibition of growth at 30 µg/mL: 79.9%
[32]
  inhibition of growth at 10 µg/mL: 81.5%
[33]
  inhibition of growth at 3 µg/mL: 79.2%

## CC(=O)O[C@H]1C(=O)[C@@]2(C)[C@H]([C@H](OC(=O)c3ccccc3)[C@]3(O)C[C@H](OC(=O)[C@H](O)[C@@H](NC(=O)c4ccccc4)c4ccccc4)C(C)=C1C3(C)C)[C@]1(OC(C)=O)CO[C@@H]1C[C@@H]2O [PACLITAXEL]
[7]
  GI90: 5.814 µg/mL (≈ 6.81 µM)
[8]
  GI90: 0.075 µg/mL (≈ 0.0878 µM)
[9]
  GI90: 5.21 µg/mL (≈ 6.1 µM)

## CO[C@H]1/C=C/O[C@@]2(C)Oc3c(C)c(O)c4c(O)c(c(/C=N/N5CCN(C)CC5)c(O)c4c3C2=O)NC(=O)/C(C)=C\C=C\[C@H](C)[C@H](O)[C@@H](C)[C@@H](O)[C@@H](C)[C@H](OC(C)=O)[C@@H]1C [RIFAMPIN]
[1]
  MIC90: 0.7 µg/mL (≈ 0.851 µM)
[2]
  MIC90: 0.5 µg/mL (≈ 0.608 µM)
[3]
  IC50: 0.51 µg/mL (≈ 0.62 µM)
  MIC90: 0.51 µg/mL (≈ 0.62 µM)
[4]
  IC50: 0.75 µg/mL (≈ 0.911 µM)
  MIC90: 0.75 µg/mL (≈ 0.911 µM)
[5]
  IC50: 0.45 µg/mL (≈ 0.547 µM)
  MIC90: 0.45 µg/mL (≈ 0.547 µM)
[6]
  IC50: 0.81 µg/mL (≈ 0.984 µM)
  MIC90: 0.81 µg/mL (≈ 0.984 µM)
[7]
  GI90: > 100 µg/mL
[8]
  GI90: > 100 µg/mL
[9]
  GI90: > 100 µg/mL
